Assay results from ChEMBL document CHEMBL1146132, “Synthesis and activity of small molecule GPR40 agonists” (Bioorg Med Chem Lett, 2006).

Legend:
[1] = target: T1, Free fatty acid receptor 1 (Homo sapiens, UniProt O14842); test: Agonist potency at human GPR40 expressed in CHO cells; type: functional, cell-based
Summary of the method: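 Ten-point dose–response in CHO cells stably expressing human GPR40. Receptor activation was read out by a Gal4/Elk1/luciferase reporter gene. Potency was taken from the curve and reported as pEC50.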

[2] = target: T1, Free fatty acid receptor 1; test: Agonist potency at human GPR40 expressed in CHO cells relative to standard by luciferase reporter gene assay; type: functional, cell-based

T1 sequence (O14842 whole entry, the tested form may be a part): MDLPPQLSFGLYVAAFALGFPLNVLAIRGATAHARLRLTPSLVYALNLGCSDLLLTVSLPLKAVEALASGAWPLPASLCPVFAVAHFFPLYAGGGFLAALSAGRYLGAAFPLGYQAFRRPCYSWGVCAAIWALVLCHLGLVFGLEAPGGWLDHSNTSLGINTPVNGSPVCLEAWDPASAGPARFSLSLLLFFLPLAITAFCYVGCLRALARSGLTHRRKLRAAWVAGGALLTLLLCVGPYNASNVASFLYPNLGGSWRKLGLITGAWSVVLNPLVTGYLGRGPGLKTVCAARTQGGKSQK

Cc1nc(-c2ccc(C(F)(F)F)cc2)sc1CNc1ccc(C(C)CC(=O)O)cc1 (configuration not stated)
EC50 [1]: 58.9 nM | %max [2]: 109%

Cc1nc(-c2ccc(C(F)(F)F)cc2)sc1CNc1ccc(CCCC(=O)O)cc1
EC50 [1]: > 10000 nM | %max [2]: 44%

CC(C)NC(=O)CCc1ccc(NCc2cccc(Oc3ccccc3)c2)cc1
EC50 [1]: 39.8 nM | %max [2]: 66%

Cc1nc(-c2ccc(C(F)(F)F)cc2)sc1CNc1ccc([C@H]2C[C@@H]2C(=O)NC(C)C)cc1 (stereo in doubt; 24B) [listing 1 of 2 here]
%max [2]: 71%

O=C(O)/C=C/c1ccc(NCc2cccc(Oc3ccccc3)c2)cc1
EC50 [1]: 145 nM | %max [2]: 76%

Cc1nc(-c2ccc(C(F)(F)F)cc2)sc1CNc1ccc(OCC(=O)O)cc1
EC50 [1]: 288 nM | %max [2]: 100%

O=C(O)COc1ccc(NCc2cccc(Oc3ccccc3)c2)cc1
EC50 [1]: 2040 nM | %max [2]: 84%

CC(Cc1ccc(NCc2cccc(Oc3ccccc3)c2)cc1)C(=O)O (configuration not stated)
EC50 [1]: 100 nM | %max [2]: 70%

Cc1nc(-c2ccc(C(F)(F)F)cc2)sc1CNc1ccc([C@H]2C[C@@H]2C(=O)O)cc1 (stereo in doubt; 14B) [listing 1 of 2 here]
EC50 [1]: 4.9 nM

O=C(O)c1ccc(NCc2cccc(Oc3ccccc3)c2)cc1
EC50 [1]: > 10000 nM | %max [2]: 86%

O=C(O)[C@H]1C[C@@H]1c1ccc(NCc2cccc(Oc3ccccc3)c2)cc1 (stereo in doubt; 14A) [listing 1 of 2 here]
EC50 [1]: 12.3 nM

O=C(O)CCc1ccc(NCc2cccc(Oc3ccccc3)c2)cc1 [GW9508]
EC50 [1]: 64.6 nM | %max [2]: 86%

Cc1nc(-c2ccc(C(F)(F)F)cc2)sc1CNc1ccc([C@H]2C[C@@H]2C(=O)NC(C)C)cc1 (stereo in doubt; 24B) [listing 2 of 2 here]
EC50 [1]: 11 nM

Cc1nc(-c2ccc(C(F)(F)F)cc2)sc1CNc1ccc([C@H]2C[C@@H]2C(=O)NC(C)C)cc1 (stereo in doubt; 22B) [listing 1 of 2 here]
%max [2]: 69%

Cc1nc(-c2ccc(C(F)(F)F)cc2)sc1CNc1ccc(CCC(N)=O)cc1
EC50 [1]: 12.9 nM | %max [2]: 88%

O=C(O)CCCc1ccc(NCc2cccc(Oc3ccccc3)c2)cc1
EC50 [1]: 1120 nM | %max [2]: 59%

O=C(O)[C@H]1C[C@@H]1c1ccc(NCc2cccc(Oc3ccccc3)c2)cc1 (stereo in doubt; 14A) [listing 2 of 2 here]
%max [2]: 88%

Cc1nc(-c2ccc(C(F)(F)F)cc2)sc1CNc1ccc([C@H]2C[C@@H]2C(=O)NO)cc1
EC50 [1]: 6.92 nM | %max [2]: 78%

O=C(O)CSc1ccc(NCc2cccc(Oc3ccccc3)c2)cc1
EC50 [1]: 324 nM | %max [2]: 84%

Cc1nc(-c2ccc(C(F)(F)F)cc2)sc1CNc1ccc(/C=C/C(=O)O)cc1
EC50 [1]: 36.3 nM | %max [2]: 95%

CC(CC(=O)O)c1ccc(NCc2cccc(Oc3ccccc3)c2)cc1 (configuration not stated)
EC50 [1]: 126 nM | %max [2]: 83%

CC(C)NC(=O)[C@H]1C[C@@H]1c1ccc(NCc2cccc(Oc3ccccc3)c2)cc1
EC50 [1]: 12.6 nM | %max [2]: 62%

Cc1nc(-c2ccc(C(F)(F)F)cc2)sc1CNc1ccc(CC(=O)O)cc1
EC50 [1]: > 10000 nM | %max [2]: 18%

CC(C)(Oc1ccc(NCc2cccc(Oc3ccccc3)c2)cc1)C(=O)O
EC50 [1]: > 10000 nM | %max [2]: 14%

NC(=O)CCc1ccc(NCc2cccc(Oc3ccccc3)c2)cc1
EC50 [1]: 51.3 nM | %max [2]: 68%

Cc1nc(-c2ccc(C(F)(F)F)cc2)sc1CNc1ccc([C@H]2C[C@@H]2C(=O)N(C)C)cc1
EC50 [1]: 66.1 nM | %max [2]: 49%

Cc1nc(-c2ccc(C(F)(F)F)cc2)sc1CNc1ccc(CC(C)C(=O)O)cc1 (configuration not stated)
EC50 [1]: 355 nM | %max [2]: 100%

CN(C)C(=O)CCc1ccc(NCc2cccc(Oc3ccccc3)c2)cc1
EC50 [1]: 174 nM | %max [2]: 50%

Cc1nc(-c2ccc(C(F)(F)F)cc2)sc1CNc1ccc([C@H]2C[C@@H]2C(N)=O)cc1
EC50 [1]: 4.47 nM | %max [2]: 80%

O=C(CCc1ccc(NCc2cccc(Oc3ccccc3)c2)cc1)N1CCCC1
EC50 [1]: 115 nM | %max [2]: 46%

Cc1nc(-c2ccc(C(F)(F)F)cc2)sc1CNc1ccc([C@H]2C[C@@H]2C(=O)N[C@H](C)c2ccccc2)cc1
EC50 [1]: 53.7 nM | %max [2]: 42%

O=C(O)Cc1ccc(NCc2cccc(Oc3ccccc3)c2)cc1
EC50 [1]: > 10000 nM | %max [2]: 36%

Cc1nc(-c2ccc(C(F)(F)F)cc2)sc1CNc1ccc([C@H]2C[C@@H]2C(=O)O)cc1 (stereo in doubt; 14B) [listing 2 of 2 here]
%max [2]: 89%

Cc1nc(-c2ccc(C(F)(F)F)cc2)sc1CNc1ccc([C@@H]2C[C@@H]2C(=O)O)cc1
EC50 [1]: 302 nM | %max [2]: 68%

CNC(=O)CCc1ccc(NCc2cccc(Oc3ccccc3)c2)cc1
EC50 [1]: 49 nM | %max [2]: 67%

Cc1nc(-c2ccc(C(F)(F)F)cc2)sc1CNc1ccc([C@H]2C[C@@H]2C(=O)NC(C)C)cc1 (stereo in doubt; 22B) [listing 2 of 2 here]
EC50 [1]: 14.1 nM

Cc1nc(-c2ccc(C(F)(F)F)cc2)sc1CNc1ccc([C@H]2C[C@@H]2C(=O)O)cc1 (stereo in doubt; 10B) [listing 1 of 2 here]
EC50 [1]: 2.45 nM

O=C(NO)[C@H]1C[C@@H]1c1ccc(NCc2cccc(Oc3ccccc3)c2)cc1
EC50 [1]: 14.8 nM | %max [2]: 90%

Cc1nc(-c2ccc(C(F)(F)F)cc2)sc1CNc1ccc([C@H]2C[C@@H]2C(=O)O)cc1 (stereo in doubt; 10B) [listing 2 of 2 here]
%max [2]: 81%

Cc1nc(-c2ccc(C(F)(F)F)cc2)sc1CNc1ccc([C@H]2C[C@@H]2C(=O)NC2CCNC2)cc1 (some centres not stated)
EC50 [1]: 204 nM | %max [2]: 52%

Cc1nc(-c2ccc(C(F)(F)F)cc2)sc1CNc1ccc(C(=O)O)cc1
EC50 [1]: > 10000 nM | %max [2]: 10%

O=C(O)[C@H]1C[C@@H]1c1ccc(NCc2cccc(Oc3ccccc3)c2)cc1 (stereo in doubt; 10A) [listing 1 of 2 here]
EC50 [1]: 13.5 nM

Cc1nc(-c2ccc(C(F)(F)F)cc2)sc1CNc1ccc(CCC(=O)NC(C)C)cc1
EC50 [1]: 100 nM | %max [2]: 84%

O=C(O)[C@H]1C[C@@H]1c1ccc(NCc2cccc(Oc3ccccc3)c2)cc1 (stereo in doubt; 10A) [listing 2 of 2 here]
%max [2]: 72%

Cc1nc(-c2ccc(C(F)(F)F)cc2)sc1CNc1ccc([C@H]2C[C@@H]2C(=O)NC2CCC2)cc1
EC50 [1]: 9.12 nM | %max [2]: 55%

O=C(O)[C@@H]1C[C@H]1c1ccc(NCc2cccc(Oc3ccccc3)c2)cc1
EC50 [1]: 562 nM | %max [2]: 64%

Cc1nc(-c2ccc(C(F)(F)F)cc2)sc1CNc1ccc(CCC(=O)O)cc1
EC50 [1]: 67.6 nM | %max [2]: 108%
